According to PubChem BioAssay:
Activity calls are given as the source filed them.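 How the source made its calls, unless noted: active means fluorescence slope after compound addition differing from the mean of all tested samples at 99.7% confidence, mostly higher but some lower; inactive means the rest.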

Assays:
[1] = inhibitors of TNFa-induced NFkB p65 translocation, primary screen, imaging, HUVEC, MLSMR starter and 10KST1 sets (AID 438;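 active means inhibition above 20% together with a positive visual image hit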;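 further: compound added about 3h40 before a 20 min TNFalpha stimulation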;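 on inhibition: signal is the nuclear over cytoplasmic p65 intensity ratio per well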); conditions: HUVEC TNFa-induced p65 nuclear translocation; cell count: measured here: nuclei count (cytotoxicity indicator), at 2.08 µM; inhibition: at 2 µM, stronger effect = higher value, 0% TNFa-plus-vehicle, 100% no-TNFa wells
[2] = inhibitors of E-selectin induction by TNFa, primary screen, imaging, HUVEC, immunofluorescence, MLSMR starter and 10KST1 sets (AID 487;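 active means visually confirmed hit in the image check and inhibition above 20%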;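 on inhibition: signal is fraction of cell area covered by stained E-selectin grains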;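 on nuclei count: 100% = median nuclei count of all wells on the same plate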); conditions: HUVEC TNFalpha-induced E-selectin immunofluorescence imaging, at 2 µM; inhibition: stronger effect = higher value; nuclei count: measured here: cell number, toxicity
[3] = DUSP6 inhibitors restoring Erk phosphorylation by chemical complementation, primary imaging in DUSP6-transfected HeLa (AID 609;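 active means compounds giving at least 50% inhibition in the cell-based MKP-3 phosphatase rescue imaging test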;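 on inhibition: phospho-Erk level distribution per well compared with pooled transfected vehicle control wells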); conditions: HeLa MKP-3 transfected, phospho-Erk imaging KS statistic, at 10 µM, cells stimulated with TPA for 15 min
[4] = target: Dual specificity protein phosphatase 6 (Homo sapiens) (UniProt Q16828); assay: as above; conditions: HeLa MKP-3 transfected, phospho-Erk imaging KS statistic; at 10 µM; stronger effect = higher value; cells stimulated with TPA for 15 min
Chain of Dual specificity protein phosphatase 6 (Homo sapiens) (Q16828 whole entry, looked up): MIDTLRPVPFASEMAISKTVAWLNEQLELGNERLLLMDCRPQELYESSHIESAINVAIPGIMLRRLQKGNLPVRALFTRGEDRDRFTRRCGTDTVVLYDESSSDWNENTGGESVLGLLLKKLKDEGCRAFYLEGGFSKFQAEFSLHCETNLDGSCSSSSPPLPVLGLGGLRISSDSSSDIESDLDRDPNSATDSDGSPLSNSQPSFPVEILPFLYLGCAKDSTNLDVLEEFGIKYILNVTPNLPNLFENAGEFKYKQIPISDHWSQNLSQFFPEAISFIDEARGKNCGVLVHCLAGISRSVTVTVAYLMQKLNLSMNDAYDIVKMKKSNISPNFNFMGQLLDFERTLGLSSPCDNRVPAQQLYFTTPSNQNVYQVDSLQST

[5] = target: Voltage-gated potassium channel subunit beta-2 (Rattus norvegicus) (UniProt P62483); assay: KvBeta enzyme negative modulators, primary screen, biochemical, NADPH fluorescence (AID 622;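 active means fluorescence slope higher than the sample average by over 3 SD, cut at about -0.22 in these data, passing the limit was not always enough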;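 further: slope of raw intensity against log time taken from 70 to 1610 s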); conditions: recombinant KvBeta, 4-cyanobenzaldehyde reduction, at 10 µM, stronger effect = higher value
Chain of Voltage-gated potassium channel subunit beta-2 (Rattus norvegicus) (P62483 whole entry, looked up): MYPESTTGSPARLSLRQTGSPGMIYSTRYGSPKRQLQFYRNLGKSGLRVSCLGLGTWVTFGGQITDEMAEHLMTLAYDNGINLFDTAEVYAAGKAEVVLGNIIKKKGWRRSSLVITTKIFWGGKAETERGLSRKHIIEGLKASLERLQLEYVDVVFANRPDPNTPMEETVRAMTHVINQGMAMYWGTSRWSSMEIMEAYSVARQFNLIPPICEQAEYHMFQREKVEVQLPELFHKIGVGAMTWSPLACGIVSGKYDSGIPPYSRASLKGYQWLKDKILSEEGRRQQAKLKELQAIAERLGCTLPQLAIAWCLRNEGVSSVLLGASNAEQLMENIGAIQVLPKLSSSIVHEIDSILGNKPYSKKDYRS

[6] = target: Voltage-gated potassium channel subunit beta-2 (Rattus norvegicus) (UniProt P62483); assay: KvBeta positive modulators, primary screen, biochemical, NADPH fluorescence (AID 623;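 active means NADPH fluorescence slope more negative than the mean of all samples by about 3 SD, 99.7% confidence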;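 further: fluorescence intensity change per second fitted from 20 to 320 s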); conditions: Recombinant KvBeta, NADPH fluorescence decrease slope, 10 min; at 10 µM; stronger effect = lower value
[7] = target: Muscarinic acetylcholine receptor M4 (Homo sapiens) (UniProt P08173); assay: compounds altering M4/GIRK thallium flux, either direction, primary screen, M4 allosteric agonist project, cell-based, HEK293 M4/GIRK, BTC-AM (AID 625); conditions: at 10 µM, actives lie on both sides;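 further: thallium influx through GIRK channels coupled to M4 in HEK293 cells with BTC-AM dye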
Chain of Muscarinic acetylcholine receptor M4 (Homo sapiens) (P08173 whole entry, looked up): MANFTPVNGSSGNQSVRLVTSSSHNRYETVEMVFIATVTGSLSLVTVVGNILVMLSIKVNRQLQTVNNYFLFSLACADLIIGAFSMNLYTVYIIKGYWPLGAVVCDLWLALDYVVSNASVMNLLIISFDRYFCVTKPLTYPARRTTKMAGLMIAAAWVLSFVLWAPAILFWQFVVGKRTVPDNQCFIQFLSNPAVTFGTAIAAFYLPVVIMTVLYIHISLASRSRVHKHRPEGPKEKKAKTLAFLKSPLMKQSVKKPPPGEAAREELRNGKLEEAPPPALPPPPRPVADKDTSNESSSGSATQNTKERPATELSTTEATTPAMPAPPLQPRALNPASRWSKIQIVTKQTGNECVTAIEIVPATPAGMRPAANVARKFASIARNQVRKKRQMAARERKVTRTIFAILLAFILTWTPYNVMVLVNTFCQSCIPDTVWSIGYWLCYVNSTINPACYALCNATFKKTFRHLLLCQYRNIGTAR
Method in brief: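 System: HEK293 cells with M4 receptor and GIRK channels | Incubation: Cells overnight at 37 °C, BTC-AM loading 1 h, reads 2 min total | Technique: Kinetic BTC-AM fluorescence sampled at 1 Hz, 10 s pre-addition baseline | Measure: Post-addition slope, 15–24 s, of baseline-normalized fluorescence | Control set: Carbachol positive, DMSO negative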

[8] = inhibitors of larval lipid processing in zebrafish, primary screen, whole organism, PED6 fluorescence, gall bladder and intestine (AID 686;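 active means a full or partial loss of lipid-probe fluorescence in the fish gall bladder, intestine or both, judged by eye; inactive means no fluorescence loss, or compound toxic to the fish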;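 further: larvae 5 to 7 days old with five fish per well; signal comes from phospholipase A2 cleavage of quenched PED6 carried via bile; overnight exposure to compound and PED6 before scoring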); conditions: Zebrafish larvae PED6 lipid processing, fluorescence scoring; screened at 20 µM (by protocol)
Method in brief: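 Test system – live zebrafish larvae aged 5-7 days, whole organism · Buffer or medium – E3 fish medium · Reagent – quenched phospholipase substrate PED6, 100 nM final, ingested by larvae · Doses – 20 µM single dose · Incubation – overnight compound and PED6 incubation · Technique – visual fluorescence microscopy scoring of gall bladder, gut · Read-out basis – visual per-well fluorescence inhibition score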

[9] = inhibitors of Chlamydomonas gravitaxis, primary screen, whole organism, Chlamydomonas reinhardtii, WT vs cilia-less mutant, absorbance, 96-well (AID 463189;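 active means inhibition at or above 50% relative to wild type and mutant plate controls; inactive means inhibition below 50%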;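 further: 0% = wild type cc124 cells in DMSO and 100% = ciliumless bld1 mutant cells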); conditions: OD600 absorbance, 2 days, at 10 µM, stronger effect = higher value
[10] = measured here: cell density z-score
[11] = measured here: nuclear c-Myc green intensity z-score
[12] = measured here: nuclear pErk red intensity z-score, stronger effect = higher value

Row | SMILES | cell count [1] | inhibition [1] | inhibition [2] | nuclei count [2] | z-score [3, 10] | z-score [3, 11] | z-score [3, 12] | inhibition [4] | fluorescence slope [5] | NADPH fluorescence slope [6] | fluorescence slope [7] | outcome [8] | inhibition [9]
1 | CC(C)c1nc2n[nH]c(N)c2c2c1CCCC2 | 576 | 2.1% (inactive) | -38.2% (inactive) | 148% | -0.386 | 1.02 | -1.27 | 7.21% (inactive) | -0.465 (inactive) | -8.5e-05 (inactive) | 0.00509 (inactive) | inactive | -2.96% (inactive)
2 | Cn1c(=O)[nH]c(=O)c2c1nc(Br)n2CCSc1ncccn1 | 643 | -7.6% (inactive) | -107% (inactive) | 179% | 0.65 | -0.91 | -0.622 | -2.59% (inactive) | -0.446 (inactive) | -4.5e-05 (inactive) | 0.00519 (inactive) | inactive | 13.2% (inactive)
3 | CC(=O)/C=C(\C)NCCNc1c(F)c(F)c(CO)c(F)c1F | 570 | -4.3% (inactive) | -22.3% (inactive) | 145% | 0.666 | -0.56 | 0.111 | 1.9e-07% (inactive) | -0.319 (inactive) | -1.4e-05 (inactive) | 0.00522 (inactive) | inactive | 42.2% (inactive)
4 | O=S(=O)(c1cccc2nsnc12)N1CCN(C/C=C/c2ccccc2)CC1 | 680 | 3.2% (inactive) | 16.6% (inactive) | 117% | -0.555 | -0.43 | 0.591 | 1.9e-07% (inactive) | -0.527 (inactive) | -5.7e-05 (inactive) | 0.00411 (inactive) | inactive | 45.8% (inactive)
5 | Cc1cc(Nc2ccc3ccccc3c2)n2ncnc2n1 | 503 | -0.6% (inactive) | 56.4% (inactive) | 146% | -0.633 | 0.516 | -1.5 | 3.97% (inactive) | -0.414 (inactive) | -4.4e-05 (inactive) | 0.00533 (inactive) | inactive | -3.1% (inactive)
6 | CC(C)c1nc(N2CCOCC2)c(C#N)c2c1COC(C)(C)C2 | 535 | -5.2% (inactive) | -79.8% (inactive) | 110% | 0.188 | -0.524 | -1.28 | -9.53% (inactive) | -0.424 (inactive) | 4.6e-06 (inactive) | 0.00516 (inactive) | inactive | -30% (inactive)
7 | CCOC(=O)C1=C(N)n2c(s/c(=C\c3cccnc3)c2=O)=C(C(=O)OC)C1c1cccnc1 (stereo unspecified) | 326 | -14.1% (inactive) | -129% (inactive) | 110% | -0.584 | 1.82 | -0.0878 | -2.59% (inactive) | -0.501 (inactive) | 1.7e-05 (inactive) | 0.00354 (inactive) | inactive | -3.27% (inactive)
